# In the library only some 2.6% were active in any assay of this set; here they are far more common.
# S100A4 MyoIIA: inhibitors of human S100A4 binding to myosin IIA peptide | 0.14% of 360,000 active | P26447 | inhibition, % at 10.7 µM | AID 652163 | S100A4/TAMRA-MyoIIA peptide fluorescence polarization;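 active = mean inhibition of at least 70% across replicates, with every replicate also reaching that level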
# Target sequence (P26447 whole entry, looked up): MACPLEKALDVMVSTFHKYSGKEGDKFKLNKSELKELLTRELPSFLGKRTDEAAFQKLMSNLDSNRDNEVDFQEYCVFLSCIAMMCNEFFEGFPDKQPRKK
#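 Material: S100A4 monomer protein | Medium: HEPES pH 7.2 with CaCl2, KCl, NaCl, DTT, Triton | Reagent: Labelled myosin peptide probe, 5 nM | Doses: One dose per compound | Times: 5 min incubation before reading | Benchmarks: Neutral control DMSO, positive control TFP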
# miR122 inh: blocks miR-122 activity in Huh7 sensor cells. activation (reporter increase), % at 12.5 µM. 0.3% of 340,000 active. Huh7 miR-122 Renilla luciferase sensor, 48 h; neutral wells = 0, positive control = 100. AID 602342;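 active = mean replicate activation score at least 90 and every replicate individually at or above 90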;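 also: higher luciferase means less miR-122 activity so hits act as miR-122 inhibitors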
# FN deposit inh: fibronectin deposition inhibition; AH1F fibroblasts, Alexa488-fibronectin deposition fluorescence, overnight; inhibition, % at 12.6 µM; 0.086% of 350,000 active;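 active = mean inhibition across replicates of 30% or more, regardless of how many single replicates reach that level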;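 also: positive control wells lacked labelled fibronectin entirely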
#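 material = AH1F fibroblast monolayer depositing Alexa488-labelled fibronectin into matrix | amount = 10000 AH1F cells/well | buffer or medium = DMEM plus 2% serum, read in PBS | incubation = 1 h cell adhesion before compound, then overnight fibronectin incubation | detection = fluorescence at 485 nm excitation, 525 nm emission | evaluation = percent inhibition as loss of matrix-bound fibronectin fluorescence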
# HIV Env fusion: inhibitors of HIV Env-mediated cell fusion; HeLa-JRFL Env/CEM21 cell fusion, luciferase; inhibition, % at 12.3 µM; 1.1% of 360,000 active; AID 651610;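 active = mean replicate inhibition score of at least 50 and every replicate individually at or above 50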;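 also: 0% = plate neutral controls and 100% = maraviroc near 300 nM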
# Vif imaging: blocks HIV Vif function. HEK293T cells, Vif self-association by quenched fluorescence, imaging, 24 h. inhibition, % at 7.49 µM. 0.35% of 340,000 active; in the data active = inhibition above about 50%, passing the limit was not always enough
# Ecoli rRNA inh: selective bacterial rRNA inhibition in E. coli; AID 720706; GFP signal change (wild-type ribosome), % (test concentration not listed); 1.6% of 350,000 active; E. coli WT GFP vs humanized-ribosome RFP mutants, fluorescence, 24 h; stronger effect = lower value; DMSO median 0, no signal -100;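 active = significant combined selectivity score with lowered wild-type GFP, culture density cut under 30%, mutant RFP and density less affected; inactive = any of these conditions unmet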
# * hit, by the source's call; . = not tested or not shown; [ ] = another dose, or the depositor's remark.
SMILES,S100A4 MyoIIA,miR122 inh,FN deposit inh,HIV Env fusion,Vif imaging,Ecoli rRNA inh
CNC(=O)C[C@@H]1CC[C@@H]2[C@@H](COc3ccc(NC(=O)NC(C)C)cc3C(=O)N2C)O1,.,-33[16.7 µM],1,-10[16.7 µM],.,1
COc1ccccc1-c1nc2c3ccccc3nc(=S)n2[nH]1,-3,13,1,3,-9,-27*
CC(C)NC(=O)N(C)C[C@H]1OCCCC[C@@H](C)Oc2ccc(N(C)C)cc2C(=O)N([C@@H](C)CO)C[C@H]1C,12,-1[16.7 µM],-9,14[16.7 µM],.,7
Cc1nn2c(SCC(=O)c3cccs3)cc(C(C)(C)C)nc2c1-c1ccccc1,1,.,1,-8,1,-30*
C[C@H](CO)N1C[C@H](C)[C@H](CN(C)C(=O)c2ccccn2)Oc2ncc(-c3ccccc3)cc2C1=O,-15,16[16.7 µM],.,-8[16.7 µM],.,1
C=C(Cl)COc1ccc2c(CCCC)cc(=O)oc2c1,.,2,.,.,0,.
COc1ccc(NC(=O)Nc2ccc3c(c2)CC(=O)N([C@@H](C)CO)C[C@H](C)[C@H](CN(C)S(=O)(=O)c2cccs2)O3)cc1,.,4[16.7 µM],-6,75*[16.7 µM],.,-2
O=C(COc1ccc(Cl)cc1)N(Cc1ccco1)C1CCS(=O)(=O)C1 (stereo not given),4,.,0,11,-10,-5
O=C(CCN1CCCCC1)NCC[C@@H]1CC[C@H](NC(=O)C2CCCCC2)[C@H](CO)O1,.,.,-8,.,.,1
COc1ccc(N2CCN(CCS(=O)(=O)c3cc(Cl)ccc3Cl)CC2)cc1,-3,17,0,-8,.,-22*
O=C(CSc1nc2ccc([N+](=O)[O-])cc2[nH]1)NC1CCCCCC1,.,328*,.,116*,-17,.
CO[C@@H]1CN(C)C(=O)c2cc(NC(=O)Nc3ccc4c(c3)OCO4)ccc2OC[C@H](C)NC[C@@H]1C,41,.,-6,.,.,4
C=CCc1ccc(OCCCCN2CC(C)CC(C)C2)c(OC)c1 (stereo not given),-2,3,-4,22,-6,-22*
COCC(=O)Nc1ccc2c(c1)C(=O)N(C)[C@@H]1CC[C@@H](CC(=O)NCCc3ccncc3)O[C@@H]1CO2,-5,0[16.7 µM],-9,.,.,-1
COc1ccc(S(=O)(=O)N(C)C[C@H]2Oc3ccc(NC(=O)C4CCCCC4)cc3C(=O)N([C@@H](C)CO)C[C@@H]2C)cc1,-9,0[16.7 µM],4,-11[16.7 µM],.,-3
O=C(N(c1ccccn1)c1ccccn1)C12CC3CC(CC(C3)C1)C2,2,.,-5,41,-1,-8
COc1ccc(-c2cnc3c(c2)C(=O)N([C@@H](C)CO)C[C@H](C)[C@H](CN(C)C(=O)C2CCCCC2)O3)cc1,62,-2[16.7 µM],.,.,.,2
CC(=O)Nc1ccc2c(c1)CC(=O)N(C)C[C@H](C)[C@@H](CN(C)S(C)(=O)=O)O2,.,.,-22,.,.,1
O=C(COc1ccc(Cl)cc1Cl)N/N=C/c1ccc[nH]1,-2,-9,7,11,-27,-22*
O=C(COc1ccc(S(=O)(=O)NC2CCCCC2)cc1)Nc1ccc2c(c1)OCCO2,3,101*,0,7,-9,-2
COc1ccc(CN2CC3(CCN(S(=O)(=O)c4ccc(C)cc4)CC3)c3c([nH]c4cc(OC)ccc34)[C@@H]2CO)cc1,.,.,.,.,.,-50
COc1ccc(S(=O)(=O)Nc2ccc3c(c2)CC(=O)N([C@H](C)CO)C[C@H](C)[C@H](CN(C)Cc2ccc(C(=O)Nc4ccccc4N)cc2)O3)cc1,-3,212*[16.7 µM],3,-19[16.7 µM],.,0
CCN(CC)C(=O)c1ncn2c1C(=O)N[C@H](C)C2,-7,.,-2,62*,.,0
COc1ccc(S(=O)(=O)N(Cc2ccccc2)Cc2nc3ccccc3c(=O)[nH]2)cc1,.,3,.,.,3,.
CCOC(=O)C1=C(N)Oc2cc(O)ccc2C1c1ccc([N+](=O)[O-])cc1 (stereo not given),-29,.,1,17,-1,-44*
SMILES,S100A4 MyoIIA,miR122 inh,FN deposit inh,HIV Env fusion,Vif imaging,Ecoli rRNA inh
Cc1cc(Cl)n2ncc(-c3ccccc3)c2n1,-3,-5,5,-96,0,-33*
CCOC(=O)C1=C(C)N(C)C(=S)NC1c1cccc(Cl)c1Cl (stereo not given),-5,.,4,-4,2,-24*
C[C@H]1CN([C@@H](C)CO)C(=O)c2cccc(NS(=O)(=O)c3ccc(Cl)cc3)c2O[C@H]1CN(C)CC1CCCCC1,13,6[16.7 µM],-9,-55[16.7 µM],.,2
Cc1cc(C(=O)Nc2cnc3ccccc3c2)ccc1[N+](=O)[O-],-6,.,-5,-24,6,12
C[C@H](CO)N1C[C@H](C)[C@H](CN(C)C(=O)c2ccccc2)OCCCC[C@H](C)Oc2ccc(NC(=O)c3ccccc3)cc2C1=O,17,-12[16.7 µM],-11,-34[16.7 µM],.,-4
CNC[C@H](CC1CCCCC1)NC[C@H](Cc1ccccc1)NCCC12CC3CC(CC(C3)C1)C2,1,.,60*,93*,3,-56
COc1ccccc1/C=C/C1(C(=O)NC2CCCC2)CC(=O)N1c1ccc(F)cc1 (stereo not given),.,-2,.,131*,23,.
C[C@H](NC(=O)[C@H]1[C@H](CO)[C@H]2Cn3c(ccc(-c4cccc(F)c4)c3=O)[C@H]2N1C)c1ccccc1,-1,.,.,.,.,-5
CN(C[C@H](Cc1ccccc1)N(C[C@H](CC1CCCCC1)N(CCc1ccccc1)N=O)N=O)N=O,-4,.,8,67*,-4,11
NC(=S)n1[nH]c(-c2ccc([N+](=O)[O-])cc2)c(N=Nc2cccc(Cl)c2)c1=O,-2,2,2,57*,1,7
CC(=O)Nc1ccc(SCC(=O)NC(=O)c2ccc(S(=O)(=O)N(C)C)cc2)cc1,0,5,2,-4,83*,2
CCN1[C@H](C(=O)NCCc2cn(C)cn2)[C@@H](CO)[C@@H]2Cn3c(ccc(-c4cccnc4)c3=O)[C@@H]21,8,-1[16.7 µM],.,.,.,3
FC(F)(F)c1nc(-c2cccs2)ncc1-c1nnnn1-c1ccc(Cl)cc1,.,.,.,70*,-10,.
CN(C)CCOC(=O)NC12CC3CC(CC(C3)C1)C2,-3,.,-2,14,14,21
COc1cc(S(=O)(=O)Nc2ccc(C)cc2)ccc1N=Cc1c(C)c(C#N)c(=O)n(C)c1O,80*,13,0,4,10,75
O=C(C[C@H]1C[C@@H]2c3cc(NC(=O)Nc4ccc(F)cc4)ccc3O[C@@H]2[C@@H](CO)O1)NCC1CC1,.,5[16.7 µM],-1,95*[16.7 µM],.,-3
CO[C@@H](C(=O)N(C)C[C@@H]1OCc2ccccc2-c2c(n(C)c3ccccc23)C(=O)N([C@@H](C)CO)C[C@H]1C)c1ccccc1,.,.,3,.,.,-1
COc1ccc2c3c([nH]c2c1)[C@@H](CO)N(Cc1ccncc1)CC31CN(S(C)(=O)=O)C1,.,.,.,.,.,1
